Data as given in ChEMBL document CHEMBL5653631, “A Potent and Selective ULK1 Inhibitor Suppresses Autophagy and Sensitizes Cancer Cells to Nutrient Stress” (iScience, 2018).
One block for each molecule: values may come before it.

Tests used:
[1] = target: Serine/threonine-protein kinase WNK2 (Homo sapiens) (UniProt Q9Y3S1); test: Inhibition of human recombinant Wnk2 at 500 nM in presence of ATP by radiometric assay relative to control
[2] = target: T1, Tyrosine-protein kinase ZAP-70 (Homo sapiens) (UniProt P43403); test: Inhibition of human recombinant ZAP70 at 500 nM related to control ULK1
T1 sequence (whole entry): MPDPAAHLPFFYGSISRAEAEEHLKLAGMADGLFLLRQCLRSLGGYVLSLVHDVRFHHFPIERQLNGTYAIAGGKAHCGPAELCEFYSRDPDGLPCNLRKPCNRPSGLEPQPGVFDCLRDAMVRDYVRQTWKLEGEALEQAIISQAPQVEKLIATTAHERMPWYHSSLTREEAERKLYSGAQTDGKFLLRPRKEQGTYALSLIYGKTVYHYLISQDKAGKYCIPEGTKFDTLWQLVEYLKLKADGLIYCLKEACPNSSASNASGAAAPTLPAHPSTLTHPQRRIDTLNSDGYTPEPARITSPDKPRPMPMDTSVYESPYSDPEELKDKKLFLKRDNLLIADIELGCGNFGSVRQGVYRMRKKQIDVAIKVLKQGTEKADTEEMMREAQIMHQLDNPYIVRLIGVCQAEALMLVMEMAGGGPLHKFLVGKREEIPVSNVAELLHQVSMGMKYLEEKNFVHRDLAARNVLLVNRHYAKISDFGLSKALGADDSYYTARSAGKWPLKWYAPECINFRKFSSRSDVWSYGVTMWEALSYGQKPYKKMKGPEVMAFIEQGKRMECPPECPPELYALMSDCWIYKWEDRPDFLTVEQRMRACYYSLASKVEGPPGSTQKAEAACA

[3] = target: Serine/threonine-protein kinase WNK2 (Homo sapiens) (UniProt Q9Y3S1); test: Inhibition of human recombinant Wnk2 at 500 nM related to control ULK1
[4] = target: T2, Testis-specific serine/threonine-protein kinase 4 (Homo sapiens) (UniProt Q6SA08); test: Inhibition of human recombinant TSSK4 at 500 nM in presence of ATP by radiometric assay relative to control
T2 sequence (whole entry): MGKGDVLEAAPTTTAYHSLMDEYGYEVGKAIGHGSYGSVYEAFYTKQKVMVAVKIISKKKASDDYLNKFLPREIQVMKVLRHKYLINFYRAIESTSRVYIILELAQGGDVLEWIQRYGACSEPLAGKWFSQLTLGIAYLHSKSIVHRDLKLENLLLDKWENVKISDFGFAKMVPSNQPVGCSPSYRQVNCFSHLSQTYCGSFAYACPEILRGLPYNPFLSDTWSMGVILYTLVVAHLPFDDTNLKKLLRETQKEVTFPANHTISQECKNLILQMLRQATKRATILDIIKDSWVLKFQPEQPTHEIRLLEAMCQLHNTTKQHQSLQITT

[5] = target: T3, Aurora kinase C (Homo sapiens) (UniProt Q9UQB9); test: Inhibition of human recombinant AurC at 500 nM in presence of ATP by radiometric assay relative to control
T3 sequence (whole entry): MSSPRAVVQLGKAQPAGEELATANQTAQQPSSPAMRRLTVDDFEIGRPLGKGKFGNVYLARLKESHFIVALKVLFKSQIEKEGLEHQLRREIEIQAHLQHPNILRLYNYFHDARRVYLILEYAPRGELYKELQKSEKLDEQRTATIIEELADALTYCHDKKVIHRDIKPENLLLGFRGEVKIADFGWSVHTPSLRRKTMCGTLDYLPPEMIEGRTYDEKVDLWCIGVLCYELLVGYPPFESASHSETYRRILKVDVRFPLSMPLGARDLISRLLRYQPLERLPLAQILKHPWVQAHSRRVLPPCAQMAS
Procedure, shortened: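 Part of a radiometric in vitro activity panel of 327 recombinant human kinases. Each kinase was tested in duplicate at one inhibitor concentration. Activity remaining was expressed as a percentage of the vehicle control, and percent inhibition was taken as 100 minus that value.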

[6] = target: Serine/threonine-protein kinase PLK3 (Homo sapiens) (UniProt Q9H4B4); test: Inhibition of human recombinant PLK3 at 40 nM related to control ULK1
Chain of Serine/threonine-protein kinase PLK3 (Homo sapiens) (Q9H4B4 whole entry, looked up): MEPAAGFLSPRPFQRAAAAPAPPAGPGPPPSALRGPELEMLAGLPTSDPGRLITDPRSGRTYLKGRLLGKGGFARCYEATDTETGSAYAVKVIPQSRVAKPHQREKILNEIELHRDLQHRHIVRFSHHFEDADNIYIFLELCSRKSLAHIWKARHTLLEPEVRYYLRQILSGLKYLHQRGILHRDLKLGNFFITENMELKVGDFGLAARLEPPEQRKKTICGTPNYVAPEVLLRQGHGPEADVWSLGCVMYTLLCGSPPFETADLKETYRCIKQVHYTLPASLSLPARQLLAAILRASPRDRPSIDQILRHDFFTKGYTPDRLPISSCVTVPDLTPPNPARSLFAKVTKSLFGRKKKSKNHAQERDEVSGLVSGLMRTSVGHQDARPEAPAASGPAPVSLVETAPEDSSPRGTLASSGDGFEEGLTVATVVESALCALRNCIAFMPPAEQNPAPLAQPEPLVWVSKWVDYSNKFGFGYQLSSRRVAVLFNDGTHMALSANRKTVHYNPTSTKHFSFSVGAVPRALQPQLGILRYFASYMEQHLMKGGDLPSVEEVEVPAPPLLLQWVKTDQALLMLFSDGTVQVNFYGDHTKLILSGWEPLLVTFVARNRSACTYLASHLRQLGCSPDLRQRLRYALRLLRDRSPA

[7] = target: Mast/stem cell growth factor receptor Kit (Homo sapiens) (UniProt P10721); test: Inhibition of human recombinant KIT at 40 nM related to control ULK1
[8] = target: Serine/threonine-protein kinase 10 (Homo sapiens) (UniProt O94804); test: Inhibition of human recombinant LOK at 40 nM related to control ULK1
[9] = target: MAP kinase-interacting serine/threonine-protein kinase 2 (Homo sapiens, UniProt Q9HBH9); test: Inhibition of human recombinant MNK2
[10] = target: cAMP-dependent protein kinase catalytic subunit beta (Homo sapiens) (UniProt P22694); test: Inhibition of human recombinant PKACbeta at 15 nM related to control ULK1
[11] = target: Serine/threonine-protein kinase WNK1 (Homo sapiens) (UniProt Q9H4A3); test: Inhibition of human recombinant Wnk1 at 15 nM related to control ULK1
[12] = target: Serine/threonine-protein kinase mTOR (Homo sapiens) (UniProt P42345); test: Inhibition of human recombinant FRAP at 15 nM related to control ULK1
[13] = target: Serine/threonine-protein kinase Nek7 (Homo sapiens) (UniProt Q8TDX7); test: Inhibition of human recombinant NEK7 at 15 nM related to control ULK1
Chain of Serine/threonine-protein kinase Nek7 (Homo sapiens) (Q8TDX7 whole entry, looked up): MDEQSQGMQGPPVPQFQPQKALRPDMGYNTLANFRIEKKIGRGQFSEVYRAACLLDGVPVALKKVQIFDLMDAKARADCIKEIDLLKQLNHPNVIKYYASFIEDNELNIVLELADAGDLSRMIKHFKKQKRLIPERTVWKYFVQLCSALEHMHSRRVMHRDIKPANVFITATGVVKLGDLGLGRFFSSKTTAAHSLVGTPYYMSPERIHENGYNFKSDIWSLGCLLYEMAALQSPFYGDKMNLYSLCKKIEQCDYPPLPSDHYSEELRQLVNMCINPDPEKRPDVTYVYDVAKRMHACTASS

[14] = target: Fibroblast growth factor receptor 3 (Homo sapiens) (UniProt P22607); test: Inhibition of human recombinant FGFR3 at 15 nM in presence of ATP by radiometric assay relative to control
Chain of Fibroblast growth factor receptor 3 (Homo sapiens) (P22607 23-806 limits assumed): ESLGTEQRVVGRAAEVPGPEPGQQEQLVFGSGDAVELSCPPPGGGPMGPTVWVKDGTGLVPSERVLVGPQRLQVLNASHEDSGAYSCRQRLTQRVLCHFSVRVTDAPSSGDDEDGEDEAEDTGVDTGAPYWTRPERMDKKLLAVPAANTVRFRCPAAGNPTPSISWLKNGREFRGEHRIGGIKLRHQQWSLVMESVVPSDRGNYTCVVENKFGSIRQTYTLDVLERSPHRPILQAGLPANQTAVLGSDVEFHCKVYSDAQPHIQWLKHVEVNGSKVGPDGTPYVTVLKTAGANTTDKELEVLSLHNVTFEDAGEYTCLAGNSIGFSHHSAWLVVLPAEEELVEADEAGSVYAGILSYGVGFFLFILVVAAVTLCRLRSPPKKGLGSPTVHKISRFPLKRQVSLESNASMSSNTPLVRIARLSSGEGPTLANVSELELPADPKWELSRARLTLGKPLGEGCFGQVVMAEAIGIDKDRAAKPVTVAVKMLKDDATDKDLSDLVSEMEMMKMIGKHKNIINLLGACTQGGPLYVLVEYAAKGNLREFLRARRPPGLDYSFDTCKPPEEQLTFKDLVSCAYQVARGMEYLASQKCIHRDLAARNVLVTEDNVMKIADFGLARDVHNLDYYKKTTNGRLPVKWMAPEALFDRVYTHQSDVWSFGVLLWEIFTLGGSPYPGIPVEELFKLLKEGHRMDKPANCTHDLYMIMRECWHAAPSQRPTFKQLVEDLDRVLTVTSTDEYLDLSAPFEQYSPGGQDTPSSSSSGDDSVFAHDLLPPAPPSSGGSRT

[15] = target: Calcium/calmodulin-dependent protein kinase type 1B (Homo sapiens) (UniProt Q6P2M8); test: Inhibition of human recombinant CaMK1b at 15 nM in presence of ATP by radiometric assay relative to control
Homo sapiens = species: Homo sapiens; test: Inhibition of human recombinant ABL at 15 nM in presence of ATP by radiometric assay relative to control
Procedure, shortened: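 Panel of 327 recombinant human kinases in radiometric activity assays, each screened in duplicate at a single inhibitor concentration; percent activity remaining relative to vehicle control, percent inhibition taken as 100 minus activity remaining.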

[16] = target: Ribosomal protein S6 kinase alpha-6 (Homo sapiens) (UniProt Q9UK32); test: Inhibition of human recombinant RSK4 at 15 nM related to control ULK1
Chain of Ribosomal protein S6 kinase alpha-6 (Homo sapiens) (Q9UK32 whole entry): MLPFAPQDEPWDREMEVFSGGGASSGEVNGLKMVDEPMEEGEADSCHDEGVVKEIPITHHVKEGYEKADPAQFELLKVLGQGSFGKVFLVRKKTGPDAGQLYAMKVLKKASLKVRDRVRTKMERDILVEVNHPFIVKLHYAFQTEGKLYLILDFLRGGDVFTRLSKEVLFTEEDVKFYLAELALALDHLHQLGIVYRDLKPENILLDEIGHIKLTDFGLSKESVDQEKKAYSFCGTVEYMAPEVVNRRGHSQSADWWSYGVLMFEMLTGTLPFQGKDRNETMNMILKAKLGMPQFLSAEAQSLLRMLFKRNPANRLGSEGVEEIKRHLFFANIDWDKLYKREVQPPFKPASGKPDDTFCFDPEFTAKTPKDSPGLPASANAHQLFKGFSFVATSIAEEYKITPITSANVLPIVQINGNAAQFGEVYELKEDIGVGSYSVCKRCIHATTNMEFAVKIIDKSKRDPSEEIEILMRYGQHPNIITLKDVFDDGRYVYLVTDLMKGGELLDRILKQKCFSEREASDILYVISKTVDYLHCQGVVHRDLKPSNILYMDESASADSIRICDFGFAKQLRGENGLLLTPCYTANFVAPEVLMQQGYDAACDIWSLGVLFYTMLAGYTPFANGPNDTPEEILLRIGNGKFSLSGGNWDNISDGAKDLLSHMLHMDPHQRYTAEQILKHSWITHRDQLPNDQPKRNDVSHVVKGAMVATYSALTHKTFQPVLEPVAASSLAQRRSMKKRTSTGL

Chain of Serine/threonine-protein kinase WNK2 (Homo sapiens) (Q9Y3S1 whole entry): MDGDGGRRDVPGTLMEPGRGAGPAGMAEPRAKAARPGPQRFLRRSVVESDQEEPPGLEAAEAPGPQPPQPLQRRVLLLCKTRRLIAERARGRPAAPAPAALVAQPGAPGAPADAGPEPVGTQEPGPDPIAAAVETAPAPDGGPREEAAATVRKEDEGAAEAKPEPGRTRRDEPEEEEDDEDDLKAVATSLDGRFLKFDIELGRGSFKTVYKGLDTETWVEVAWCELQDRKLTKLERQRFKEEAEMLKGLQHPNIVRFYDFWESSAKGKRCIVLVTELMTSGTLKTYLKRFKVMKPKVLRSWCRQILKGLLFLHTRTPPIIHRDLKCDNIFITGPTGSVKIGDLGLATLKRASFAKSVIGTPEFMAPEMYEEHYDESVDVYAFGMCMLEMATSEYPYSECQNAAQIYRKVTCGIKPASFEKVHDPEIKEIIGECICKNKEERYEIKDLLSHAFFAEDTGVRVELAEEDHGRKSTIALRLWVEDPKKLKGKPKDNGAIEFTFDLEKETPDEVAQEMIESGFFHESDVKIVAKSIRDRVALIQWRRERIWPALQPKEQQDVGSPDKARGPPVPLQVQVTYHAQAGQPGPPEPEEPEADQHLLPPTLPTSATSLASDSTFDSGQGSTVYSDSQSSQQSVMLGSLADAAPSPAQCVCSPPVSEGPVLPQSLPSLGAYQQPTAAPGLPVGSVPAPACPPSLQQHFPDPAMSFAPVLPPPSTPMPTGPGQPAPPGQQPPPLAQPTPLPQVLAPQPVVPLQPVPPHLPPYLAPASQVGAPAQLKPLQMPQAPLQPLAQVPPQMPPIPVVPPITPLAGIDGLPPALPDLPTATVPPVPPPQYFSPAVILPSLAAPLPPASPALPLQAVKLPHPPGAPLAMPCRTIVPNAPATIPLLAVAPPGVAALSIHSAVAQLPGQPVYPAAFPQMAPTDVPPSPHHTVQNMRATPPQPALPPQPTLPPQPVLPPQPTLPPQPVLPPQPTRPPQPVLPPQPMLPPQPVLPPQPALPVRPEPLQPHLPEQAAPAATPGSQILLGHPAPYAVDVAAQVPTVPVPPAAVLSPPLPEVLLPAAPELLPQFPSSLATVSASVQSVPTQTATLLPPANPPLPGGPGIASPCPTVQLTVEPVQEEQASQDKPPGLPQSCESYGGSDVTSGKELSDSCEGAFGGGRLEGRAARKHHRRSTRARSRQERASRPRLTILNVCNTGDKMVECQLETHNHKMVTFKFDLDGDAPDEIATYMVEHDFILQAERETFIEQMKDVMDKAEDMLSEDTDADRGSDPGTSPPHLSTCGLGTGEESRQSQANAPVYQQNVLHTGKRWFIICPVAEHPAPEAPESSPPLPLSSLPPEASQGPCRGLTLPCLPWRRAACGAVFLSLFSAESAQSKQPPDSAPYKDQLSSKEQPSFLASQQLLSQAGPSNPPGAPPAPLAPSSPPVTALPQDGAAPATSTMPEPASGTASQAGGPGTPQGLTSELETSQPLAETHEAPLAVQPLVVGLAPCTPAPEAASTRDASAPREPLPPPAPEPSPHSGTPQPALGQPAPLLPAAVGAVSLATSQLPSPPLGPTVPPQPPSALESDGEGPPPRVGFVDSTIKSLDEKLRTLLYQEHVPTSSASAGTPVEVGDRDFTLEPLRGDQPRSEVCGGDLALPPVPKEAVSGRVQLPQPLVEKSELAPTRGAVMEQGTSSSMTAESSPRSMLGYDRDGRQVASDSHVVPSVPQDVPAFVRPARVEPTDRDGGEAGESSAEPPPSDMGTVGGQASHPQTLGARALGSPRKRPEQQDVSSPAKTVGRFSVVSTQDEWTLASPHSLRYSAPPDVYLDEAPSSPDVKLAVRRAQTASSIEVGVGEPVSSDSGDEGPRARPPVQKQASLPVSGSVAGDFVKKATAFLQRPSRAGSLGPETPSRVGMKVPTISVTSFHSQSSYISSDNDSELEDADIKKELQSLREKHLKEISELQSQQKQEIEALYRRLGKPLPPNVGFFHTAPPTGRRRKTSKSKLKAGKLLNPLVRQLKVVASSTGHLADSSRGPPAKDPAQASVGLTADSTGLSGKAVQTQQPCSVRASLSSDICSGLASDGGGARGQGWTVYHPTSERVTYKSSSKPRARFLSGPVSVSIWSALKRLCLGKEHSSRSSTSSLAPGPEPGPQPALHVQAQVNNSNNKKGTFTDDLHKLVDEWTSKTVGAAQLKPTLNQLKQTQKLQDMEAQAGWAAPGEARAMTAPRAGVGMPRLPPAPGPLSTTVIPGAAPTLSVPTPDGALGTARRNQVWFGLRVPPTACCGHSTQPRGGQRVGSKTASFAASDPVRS

inhibition [1]: 1%
fold change (FC) [2]: 0.01
fold change (FC) [3]: 0.01
inhibition [4]: 0%
inhibition [5]: 73%
Compound: CNC(=O)c1ccccc1Oc1nc(Nc2cc(OC)c(OC)c(OC)c2)ncc1Br

fold change (FC) [6]: 0
fold change (FC) [7]: 0
fold change (FC) [8]: 0
IC50 [9]: 22 nM
Compound: O=C(N[C@@H](C1CC1)C(F)(F)F)c1cc(-c2cnn3cc(-c4ccc(F)cc4)cnc23)cs1

fold change (FC) [10]: 0
fold change (FC) [11]: 0.05
fold change (FC) [12]: 0
fold change (FC) [13]: 0
inhibition [14]: 0%
inhibition [15]: 0%
inhibition (Homo sapiens): 82%
fold change (FC) [16]: 0
Compound: CC(C)[C@H](NC(=O)c1cc(-c2cnn3cc(-c4ccc(OCCN5CCCCC5)cc4)cnc23)cs1)C(F)(F)F
